These results are taken from paper PMC8717358 (Journal of the American Chemical Society, 2021).

Numbering of substitutions follows the chain as printed. Where only a bound is given, the exact number is not on record here.

Experiment [1] addresses IBiD ACTR (Homo sapiens, UniProt Q92793). The class given is binding.
Experiment [2] concerns MDA-MB-231 cells. Description: Isobologram synergy with lapatinib, cell viability assay. It counts as cell-based. As to conditions: fixed dose ratios, 2 days, MTT.
In experiment [3] the target is T1, full-length Med25 (Homo sapiens, UniProt Q71SY5).
T1 sequence (Q71SY5 1-747): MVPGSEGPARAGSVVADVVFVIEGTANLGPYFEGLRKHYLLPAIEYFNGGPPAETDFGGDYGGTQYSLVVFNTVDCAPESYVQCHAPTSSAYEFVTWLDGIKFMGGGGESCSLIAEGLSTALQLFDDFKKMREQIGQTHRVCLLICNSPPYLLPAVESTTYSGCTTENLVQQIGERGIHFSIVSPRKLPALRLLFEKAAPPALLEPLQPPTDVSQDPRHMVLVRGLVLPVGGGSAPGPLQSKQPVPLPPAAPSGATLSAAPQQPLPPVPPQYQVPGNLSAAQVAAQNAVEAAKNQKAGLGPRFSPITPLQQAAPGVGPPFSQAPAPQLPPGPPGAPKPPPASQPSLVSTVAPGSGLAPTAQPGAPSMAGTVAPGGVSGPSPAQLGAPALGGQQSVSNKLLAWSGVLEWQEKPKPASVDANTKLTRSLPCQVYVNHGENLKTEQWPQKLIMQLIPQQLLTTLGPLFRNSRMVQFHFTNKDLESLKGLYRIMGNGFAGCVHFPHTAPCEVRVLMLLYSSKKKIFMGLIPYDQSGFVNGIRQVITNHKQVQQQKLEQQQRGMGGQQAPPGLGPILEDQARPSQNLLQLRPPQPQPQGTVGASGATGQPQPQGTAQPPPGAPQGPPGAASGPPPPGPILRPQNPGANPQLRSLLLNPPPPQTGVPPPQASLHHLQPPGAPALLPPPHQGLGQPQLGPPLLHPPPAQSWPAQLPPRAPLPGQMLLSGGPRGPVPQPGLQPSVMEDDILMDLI
Description: Cellular thermal shift assay in HeLa cell nuclear extracts. It counts as cell-based. As to conditions: 25 μM NA. In outline:
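HeLa cell nuclear extracts were dosed with 25 μM test compound or an equivalent amount of DMSO vehicle. Samples were then heated across a range of temperatures to assess thermal stabilization of Med25.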

Experiment [4] concerns the target T2, Med25 AcID fl-VP16(465–490) (Homo sapiens, UniProt Q71SY5).
T2 sequence (Q71SY5 389-543 limits assumed): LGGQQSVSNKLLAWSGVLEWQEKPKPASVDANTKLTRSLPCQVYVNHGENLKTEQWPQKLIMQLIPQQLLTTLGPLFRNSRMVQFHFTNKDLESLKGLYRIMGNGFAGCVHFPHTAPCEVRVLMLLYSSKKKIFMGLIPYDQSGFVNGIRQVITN
The class given is binding.

In experiment [5] the target is T3, Med25 ETV5 complex (Homo sapiens, UniProt Q71SY5).
T3 sequence (Q71SY5 1-747): T1 sequence (Q71SY5 1-747)
Description: Co-immunoprecipitation of ETV5 with Med25 in VARI068 cells. The class given is cell-based. In outline: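 Cells were treated with test compound. ETV5 was co-immunoprecipitated with Med25 and detected by Western blot.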

Experiment [6] concerns the target T4, Med25 ATF6α (Homo sapiens, UniProt Q71SY5).
T4 sequence (Q71SY5 389-543 limits assumed): T2 sequence (Q71SY5 389-543 limits assumed)
The experiment in a line: Fluorescence polarization inhibition of Med25 ATF6α interaction. The note with it: H2 binding surface. A general note: Polarisation of emitted light reports the rotation of a fluorescent probe.

Experiment [7] addresses T5, Med25 AcID ETV5 (Homo sapiens, UniProt Q71SY5).
T5 sequence (Q71SY5 389-543 limits assumed): T2 sequence (Q71SY5 389-543 limits assumed)
The experiment in a line: Fluorescence polarization inhibition of Med25 AcID ETV5 interaction. The note with it: H1 binding surface.

The target in experiment [8] is T3, Med25 ETV5 complex. The experiment in a line: Co-immunoprecipitation of ETV5 with Med25 in HeLa cells. The class given is cell-based. As to conditions: 25 μM NA.
The target in experiment [9] is T6, Med25 AcID (Homo sapiens, UniProt Q71SY5).
T6 sequence (Q71SY5 389-543 limits assumed): T2 sequence (Q71SY5 389-543 limits assumed)
Description: Mass spectrometry. The class given is binding. As to conditions: mass spectrometry.

The target in experiment [10] is T7, Med25 AcID (Homo sapiens, UniProt Q71SY5, K519R).
T7 sequence (Q71SY5 394-543 K519R): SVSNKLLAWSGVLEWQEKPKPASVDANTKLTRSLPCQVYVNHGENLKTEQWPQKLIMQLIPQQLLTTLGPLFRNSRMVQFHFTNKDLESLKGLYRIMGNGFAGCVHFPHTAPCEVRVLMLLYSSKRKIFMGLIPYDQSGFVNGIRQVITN
The experiment in a line: Mass spectrometry. The note with it: Med25 K519R mutant. It counts as binding.

Experiment [11] deals with T8, Med25 AcID (Homo sapiens, UniProt Q71SY5, K520R).
T8 sequence (Q71SY5 394-543 K520R): T7 sequence (Q71SY5 394-543 K519R) with R126K, K127R
The experiment in a line: Mass spectrometry. The class given is binding. As to conditions: Med25 K520R mutant.

The test system of experiment [12] is MMP2 transcript. Description: qPCR analysis of MMP2 transcript levels in VARI068 cells. It counts as cell-based. As to conditions: normalized to RPL19. In outline: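 Test compound- or vehicle-treated cells were assayed by qPCR for MMP2 transcript, normalized to reference gene RPL19. Runs were technical triplicates in biological duplicate and averaged.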
On the technique in general: In qPCR the cycle at which signal appears reflects the starting amount.

As to `Cc1cc(O)c(C=O)c2c1C(=O)Oc1c(C)c(O)c3c(c1O2)C(O)OC3=O` (centres unmarked) [NA, norstictic acid], in [1], the IC50 is > 250 µM. In addition, the synergy with lapatinib result in experiment [2] is recorded as “strong synergy was observed”. In addition, the “thermal stabilization of endogenous Med25” value in experiment [3] was “stabilizes endogenous Med25 protein”. Also, the “time at which significant inhibition was observed” value in experiment [4] (time-course experiment) is 5 min. The results for the “formation of Med25 ETV5 complex” value in experiment [5] and in [8] were “blocks the Med25 ETV5 complex” and “blocks the formation of the Med25 ETV5 complex”, respectively. Further, the “inhibition of Med25 PPI with ATF6α” value in experiment [6] was “inhibits”. Also, the “inhibition of Med25 PPI with ETV5” value in experiment [7] was “inhibits”. The “covalent adduct formation with Med25 AcID” value (“covalent adduct formation” for short) in [9] was “concentration-dependent covalent adduct(s)”. In [10], the “reduction in mass abundance of the +1 covalent adduct” value was 53%. Also, in experiment [11], the “reduction in mass abundance of the NA covalent adduct” value is 22%. Moreover, the “MMP2 transcript levels relative to vehicle” value in experiment [12] is recorded as “substantial downregulation of MMP2”.
`COc1cc(C(=O)O)c2c(c1C)OC(=O)c1c(C)cc(O)c(C=O)c1O2` [PA, psoromic acid] gave an IC50 in experiment [4] of 3.9 ± 0.3 µM.
Consider `COc1cc(C)c2c(c1C=O)Oc1c(c(C)c(O)c3c1C(O)OC3=O)OC2=O` (centres unmarked) [Stictic acid], for which the IC50 in experiment [4] was > 250 µM.
Take `COc1cc(C)c(C(=O)Oc2cc(C)c(C(=O)O)c(O)c2C)c(O)c1C=O` [baeomycesic acid]: the “covalent adduct formation” value in [9] was “covalent adducts with Med25 were observed”.
On to `O=Cc1ccccc1O` [salicylaldehyde], for which the “impact on binding of activators to Med25 AcID” value in [4] is reported as “does not impact binding of activators”. For the same molecule, the “covalent adduct formation” value in experiment [9] is reported as “efficiently labels Med25 AcID”.

Usually IC50 stands for the point on the concentration scale where inhibition reaches its midpoint.
